F508del corr: correctors of CFTR F508del function in bronchial epithelial cells. hit rate 0.36% among 350,000. activity (quench increase), % at 7.58 µM. AID 720511. CFBE cells, YFP halide quenching; stimulated with forskolin plus potentiator P3; % fluorescence drop versus neutral controls;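 active = mean added fluorescence quench of at least 8% versus neutral control, with both replicates also reaching 8%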;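 note: cells transiently co-express mutant CFTR-F508del with the halide-sensitive YFP; corrector assay measuring rescue of mutant channel to the surface after 24 h compound exposure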
CaV13 ICDI inh: Primary screen for inhibitors of IQ motif and Ca2+-dependent inactivation inhibitor domain binding in CACNA1D, Förster resonance energy transfer in living cells, …. HEK cells, CFP/YFP FRET ICDI-IQ, plate reader, 10 min; percent FRET-ratio fall versus neutral wells. inhibition, % at 12.3 µM. hit rate 0.098% among 340,000. AID 743397;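 active = mean replicate inhibition of at least 30% and at least 1% of replicates passing that level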
Ecoli rRNA inh: selective bacterial rRNA inhibition in E. coli | E. coli WT GFP vs humanized-ribosome RFP mutants, fluorescence, 24 h; hits give low values; DMSO median 0, no signal -100 | GFP signal change (wild-type ribosome), % (no concentration beside the values) | hit rate 1.6% among 350,000;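 active = significant combined selectivity score with lowered wild-type GFP, culture density cut under 30%, mutant RFP and density less affected; inactive = any of these conditions unmet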
Cneo AK release: Cryptococcus neoformans lysis via adenylate kinase release; C. neoformans lysis, adenylate kinase release luminescence, 4 h; normalised: neutral wells 0, clomiphene wells 100; lysis activity, % at 15 µM; hit rate 0.2% among 360,000; AID 651654;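 active = mean lysis activity across replicates of at least 80%, whatever share of replicates individually reach that level; inactive = mean lysis activity below 80%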
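read-out = cell lysis signal | test system = log-phase Cryptococcus neoformans yeast cells | input = cells at 5 × 10^6 per mL | medium = fresh YPD growth medium | signal = luminescent adenylate kinase detection reagent | timing = 4 h at 37 °C static, read 1 h later | dosing = single dose | controls = Clomiphene as positive lysis control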
Large screens that a line does not name were inactive. A selection: hits, their analogues and other compounds. The true share with any hit is near 1.7%.

COc1ccc(S(=O)(=O)N(C)C[C@@H]2OCCCC[C@@H](C)Oc3ccc(NC(=O)CCCN(C)C)cc3C(=O)N([C@@H](C)CO)C[C@H]2C)cc1	none (no result: CaV13 ICDI inh)
CC(=O)c1sc(N/N=C/c2cccc([N+](=O)[O-])c2)nc1C	none
Cc1noc(C)c1NC(=O)Nc1ccc2c(c1)CC(=O)N([C@@H](C)CO)C[C@H](C)[C@@H](CN(C)CC1CC1)O2	none (no result: CaV13 ICDI inh)
c1ccc(Cn2ncc3c(Nc4ccccc4)ncnc32)cc1	Ecoli rRNA inh -27.0
Cc1ccc(NC(=S)NC(CO)C(O)c2ccc([N+](=O)[O-])cc2)cc1 (stereo not drawn)	none (no result: Cneo AK release)
Cc1ccccc1S(=O)(=O)N1C[C@H](O)COC[C@H]2O[C@@H](CC(=O)NCCc3ccccc3)CC[C@@H]21	none (no result: CaV13 ICDI inh)
COCCNC(=O)C[C@H]1CC[C@H]2[C@@H](COc3ccc(NC(=O)C4CCCC4)cc3C(=O)N2C)O1	none (no result: CaV13 ICDI inh)
O=C(Nc1ccccc1C(=O)N1CCCCCC1)c1ccc(Cl)cc1	Ecoli rRNA inh -23.5 (no result: Cneo AK release)
Cc1ccc2nc(-c3ccc(NC(=O)CSCC(=O)O)cc3)sc2c1	none
O=S(=O)(c1ccccc1F)N1CCC(Oc2ccc(-n3cnnn3)cc2)CC1	Ecoli rRNA inh -28.2
O=C(NCCc1c[nH]c2ccccc12)c1ccc2[nH]c(=O)c(=O)[nH]c2c1	none
COC(=O)c1cc(=O)n(CCc2ccc(OC)cc2)c(=Nc2ccc(F)c(Cl)c2)s1	none
COc1ccc(CN2C(=O)c3ccccc3C2c2nnnn2Cc2ccccc2)cc1OC (stereo not drawn)	none (no result: Cneo AK release)
Cc1ccc(S(=O)(=O)N(C)C[C@@H]2OCCCC[C@H](C)Oc3ccc(N(C)C)cc3C(=O)N([C@H](C)CO)C[C@@H]2C)cc1	none (no result: CaV13 ICDI inh, Cneo AK release)
Cc1cc([N+](=O)[O-])nn1CC(=O)N/N=C/c1ccccc1F	none (no result: Cneo AK release)
COc1ccc(S(=O)(=O)Nc2ccc3c(c2)C(=O)N([C@H](C)CO)C[C@H](C)[C@H](CN(C)C)O3)cc1	none (no result: CaV13 ICDI inh)
CCC(c1nnnn1-c1ccc(OC)cc1)N1CCN(C/C=C/c2ccccc2)CC1 (stereo not drawn)	none
CCOc1ccc(NC(=O)c2cc(OC)nc3ccccc23)cc1	F508del corr 11 (no result: Cneo AK release)
Fc1ccc2c(c1)/C(=N/Nc1ccccn1)CCS2	Ecoli rRNA inh -22 (no result: Cneo AK release)
CN(C)CC(=O)N[C@@H]1CC[C@H](CC(=O)NCc2ccccc2F)O[C@H]1CO	none (no result: CaV13 ICDI inh)
COc1ccc(/C=N/NC(=O)c2cccnc2)cc1CSc1ccccn1	F508del corr 11
O=C(C[C@@H]1C[C@@H]2c3cc(NC(=O)C4CCC4)ccc3O[C@@H]2[C@@H](CO)O1)NCC(F)(F)F	none (no result: CaV13 ICDI inh)
Cc1ccc(S(=O)(=O)N(C)C[C@@H]2Oc3c(NS(=O)(=O)c4ccc(F)cc4)cccc3C(=O)N([C@@H](C)CO)C[C@@H]2C)cc1	none (no result: CaV13 ICDI inh)
O=C(O)CC1(CC(=O)Nc2ccc(F)c(Cl)c2)CCCCC1	Ecoli rRNA inh -23
O=C(Nc1ccc(Cl)cc1)Nc1nc(-c2ccccc2)cs1	Ecoli rRNA inh -38 (no result: Cneo AK release)
COc1cc2c(cc1OC)CN(C(=O)c1ccc(S(=O)(=O)N3CCCC3)cc1)CC2	none (no result: Cneo AK release)
COc1ccc(C(C(=O)NC2CCCCC2)n2c(=O)c(-c3ccco3)nc3ccccc32)cc1 (stereo not drawn)	none (no result: Cneo AK release)
Cc1ccc(NC(=O)Cc2ccccc2Cl)cc1S(=O)(=O)N(C)C	none (no result: F508del corr, Ecoli rRNA inh, Cneo AK release)
COc1ccccc1C1C2=C(CC(C)(C)CC2=O)N(CC(=O)O)C2=C1C(=O)CC(C)(C)C2	CaV13 ICDI inh 36
COc1cc(CN2[C@@H]3CNC[C@H]2C3c2ccc(-c3cccc(C)c3)cc2)cc(OC)c1 (stereo partly drawn)	none (no result: CaV13 ICDI inh, Cneo AK release)
CC(=O)c1sc(N/N=C/c2cccc(O)c2)nc1C	Ecoli rRNA inh -21
COCCNC(=O)C[C@@H]1C[C@@H]2c3cc(NC(=O)Nc4ccccc4F)ccc3O[C@@H]2[C@H](CO)O1	none (no result: CaV13 ICDI inh)
Cc1[nH]c2ccccc2c1CN1CCC(Cc2ccccc2)CC1	Ecoli rRNA inh -42
O=C(Nc1cccnc1)c1cc(Br)c(Br)s1	none

Screening results from PubChem BioAssay.
